# Test results taken from ChEMBL document CHEMBL1143062, “Identification of natural-product-derived inhibitors of 5-lipoxygenase activity by ligand-based virtual screening” (J Med Chem, 2007).
# pIC50: −log10 of the molar value.
# Assays:
# [1] = biological target: T1, Polyunsaturated fatty acid 5-lipoxygenase (Homo sapiens, UniProt P09917); assay: Inhibition of 5-LO activity in ionophore A23187 and arachidonic-stimulated human intact PMNL; format: functional
# T1 sequence (P09917 whole entry): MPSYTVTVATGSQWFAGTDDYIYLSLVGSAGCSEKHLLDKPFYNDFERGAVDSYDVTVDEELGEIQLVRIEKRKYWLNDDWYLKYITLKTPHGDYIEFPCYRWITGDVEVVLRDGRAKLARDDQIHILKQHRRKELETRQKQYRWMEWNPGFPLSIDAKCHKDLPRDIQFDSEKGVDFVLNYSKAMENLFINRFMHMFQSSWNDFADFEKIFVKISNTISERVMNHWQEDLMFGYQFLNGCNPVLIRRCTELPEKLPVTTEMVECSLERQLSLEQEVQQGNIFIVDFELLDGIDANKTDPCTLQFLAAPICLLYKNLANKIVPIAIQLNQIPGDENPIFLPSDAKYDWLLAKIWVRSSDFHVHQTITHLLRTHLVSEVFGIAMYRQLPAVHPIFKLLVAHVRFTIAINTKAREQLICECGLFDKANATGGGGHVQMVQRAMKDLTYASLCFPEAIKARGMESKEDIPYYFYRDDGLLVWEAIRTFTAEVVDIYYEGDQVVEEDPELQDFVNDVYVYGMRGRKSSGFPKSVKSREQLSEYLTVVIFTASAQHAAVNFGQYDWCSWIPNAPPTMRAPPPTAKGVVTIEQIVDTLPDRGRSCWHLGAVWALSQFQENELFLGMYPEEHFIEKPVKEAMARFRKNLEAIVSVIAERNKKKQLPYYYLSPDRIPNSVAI
# Method in brief: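 Freshly isolated human PMNL from healthy-donor leukocyte concentrates (dextran sedimentation, Nycoprep, hypotonic erythrocyte lysis), 5 × 10^6 cells/mL in PBS pH 7.4 with 1 mg/mL glucose and 1 mM CaCl2. 5-LO products analysed by HPLC; n ≥ 3, mean ± SEM.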
# [2] = biological target: T2, Polyunsaturated fatty acid 5-lipoxygenase (Homo sapiens) (UniProt P09917); assay: Inhibition of partially purified human 5-LO expressed in Escherichia coli assessed as remaining 5-LO activity at 1 uM; values are per cent of control
# T2 sequence (whole entry): T1 sequence (P09917 whole entry)
# [3] = biological target: T1, Polyunsaturated fatty acid 5-lipoxygenase; assay: Inhibition of partially purified human 5-LO expressed in Escherichia coli
# Method in brief: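 Recombinant 5-LO from E. coli MV1190 (pT3-5LO, expressed at 27 °C), partially purified by ammonium sulfate precipitation and ATP-agarose chromatography of the S100 fraction. 0.5 µg protein in PBS pH 7.4 with 1 mM EDTA and 1 mM ATP, compound 5-10 min at 4 °C. Started with 2 mM CaCl2 and 20 µM arachidonic acid, 10 min at 37 °C, methanol stop. HPLC product analysis as remaining activity; n ≥ 3, mean ± SEM.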
# [4] = biological target: T2, Polyunsaturated fatty acid 5-lipoxygenase (Homo sapiens); assay: Inhibition of partially purified human 5-LO expressed in Escherichia coli assessed as remaining 5-LO activity at 10 uM; values are per cent of control
Compound,pIC50 [1],residual activity [2] [%],pIC50 [3],residual activity [4] [%]
CCCOc1cc(C)c2c(c1C)CC(C(C)C(=O)Nc1ccccn1)CC2 (stereo unspecified),6.05,–,5.22,–
Cc1cc(OCCN(C)C)c(C)c2c1CCC(C(C)C(=O)Nc1ccccn1)C2 (stereo unspecified),–,56,–,73
COCCOc1cc(C)c2c(c1C)CC(C(C)C(=O)NC1CCCC1)CC2 (stereo unspecified),< 5.00,67,< 5.00,56
COc1ccc(C(=O)Nc2nc3c(s2)CC2(C)CCC4C(C)C(=O)OC4C2C3C)cc1 (stereo unspecified),5.22,57,< 5.00,78
Cc1cc(OCCN2CCOCC2)c(C)c2c1CCC(C(C)C(=O)Nc1nccs1)C2 (stereo unspecified),–,74,–,62
CCCOc1cc(C)c2c(c1C)CC(C(C)C(=O)Nc1ncc(C)s1)CC2 (stereo unspecified),6.00,–,6.10,–
COc1ccccc1CC(=O)Nc1nc2c(s1)CC1(C)CCC3C(C)C(=O)OC3C1C2C (stereo unspecified),5.40,87,< 5.00,86
COc1cc(C)c2c(c1C)CC(C(C)C(=O)Nc1nccs1)CC2 (stereo unspecified),–,73,–,56
CC1C(=O)OC2C1CCC1(C)Cc3sc(NC(=O)Nc4ccc(F)cc4F)nc3C(C)C21 (stereo unspecified),5.15,46,6.22,52
CC1C(=O)OC2C1CCC1(C)Cc3sc(NC(=O)c4ccc5c(c4)OCO5)nc3C(C)C21 (stereo unspecified),5.70,67,< 5.00,96
Cc1cc(OCCN(C)C)c(C)c2c1CCC(C(C)C(=O)Nc1nccs1)C2 (stereo unspecified),< 5.00,55,6.00,65

# More lines, now with the values ahead:
pIC50 [1],residual activity [2] [%],pIC50 [3],residual activity [4] [%],Compound
5.10,66,5.00,52,CC1C(=O)OC2C1CCC1(C)Cc3sc(NC(=O)C4CCCC4)nc3C(C)C21 (stereo unspecified)
5.10,64,< 5.00,64,COc1cc(C)c2c(c1C)CC(C(C)C(=O)NCc1cccs1)CC2 (stereo unspecified)
6.10,50,6.00,36,CCCOc1cc(C)c2c(c1C)CC(C(C)C(=O)Nc1nccs1)CC2 (stereo unspecified)
5.30,54,6.10,42,COc1cc(C)c2c(c1C)CC(C(C)C(=O)Nc1ccccn1)CC2 (stereo unspecified)
5.40,55,6.00,67,CSc1cccc(NC(=O)Nc2nc3c(s2)CC2(C)CCC4C(C)C(=O)OC4C2C3C)c1 (stereo unspecified)
5.10,–,5.52,–,CCCOc1cc(C)c2c(c1C)CC(C(C)C(=O)NCc1cccs1)CC2 (stereo unspecified)
< 5.00,55,5.40,42,COc1cc(C)c2c(c1C)CC(C(C)C(=O)NC(C)(C)C)CC2 (stereo unspecified)
5.52,78,< 5.00,54,CC1C(=O)OC2C1CCC1(C)Cc3sc(NC(=O)NCc4ccccc4)nc3C(C)C21 (stereo unspecified)
5.00,87,< 5.00,88,Cc1nnsc1C(=O)Nc1nc2c(s1)CC1(C)CCC3C(C)C(=O)OC3C1C2C (stereo unspecified)
6.05,65,< 5.00,60,COc1cc(C(=O)Nc2nc3c(s2)C[C@]2(C)CC[C@@H]4[C@H](OC(=O)[C@H]4C)[C@H]2[C@@H]3C)cc(OC)c1OC
< 5.00,47,6.05,41,COc1cc(C)c2c(c1C)CC(C(C)C(=O)NCc1ccco1)CC2 (stereo unspecified)
